From ChEMBL document CHEMBL3108694, “Development of novel dual binders as potent, selective, and orally bioavailable tankyrase inhibitors” (J Med Chem, 2013)
pEC50, pIC50: −log10 of the molar value. Converted amounts (≈) assume the structure as drawn.

How the values were obtained:
[1] = Intrinsic clearance in rat liver microsomes at 1 uM after 30 mins; assay type: ADME; details: read-out: CLH
Summary of the method: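 Substrate depletion in rat liver microsomes: 0.25 mg protein/mL, 1 mM NADPH and 2 mM MgCl2 in 50 mM potassium phosphate, pH 7.4, prewarmed to 37 °C. Test compound was added to a final 1 μM, and parent loss was measured after 30 min at 37 °C.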

[2] = Clearance in rat at 0.5 mg/kg, iv; assay type: ADME, organism-based; parameters: dose 0.5 mg/kg, route intravenous; details: in vivo
Summary of the method: (§1)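 Male rats received a single intravenous dose of 0.5 mg/kg. Mean clearance, steady-state volume of distribution and half-life were reported.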

[3] = (§2) Inhibition of TNKS in human SW480 cells assessed as degradation of total pool of beta-catenin after 40 to 48 hrs; assay type: cell-based
Summary of the method: (§3)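 SW480 cells were seeded at 10 000/well in MEMα with 10% HI FBS, GlutaMAX, pyruvate and 10 mM HEPES. They were treated with a 10-point, 3-fold dilution series at 0.1% final DMSO for 40–48 h at 37 °C, then lysed. Total β-catenin was measured by MSD sandwich immunoassay (polyclonal capture, SULFO-TAG mAb detection).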

[4] = Inhibition of TNKS in human SW480 cells assessed as accumulation of axin-2 into cytoplasmic foci after 24 hrs by Hoechst dye-based assay; details: SW480, 24 h
Mus musculus [5] = assay: Ex vivo inhibition of TNKS in tumor of athymic nude mouse xenografted with human DLD1 cells assessed as inhibition of super-Topflash reporter gene transcription at 10 mg/kg, po qd administered for 3 days measured 24 hrs post last dose by dual-glo luciferase reporter gene assay relative to control; assay type: functional; details: DLD-1
Summary of the method: (§4)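 Athymic nude mice carried subcutaneous DLD-1 tumors engineered with a Wnt-responsive STF firefly luciferase and a constitutive Renilla luciferase. At about 250 mm³, mice were randomized (n = 4 per group) and dosed orally once daily for 3 days at 10 or 50 mg/kg, or with vehicle. Tumor axin2 was measured by MSD immunoassay. STF was read by Dual-Glo, firefly normalized to Renilla. Plasma was taken for exposure.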

[6] = Oral bioavailability in rat at 2 mg/kg; assay type: ADME, organism-based; details: in vivo
[7] = Half life in rat at 0.5 mg/kg, iv; assay type: ADME, organism-based; parameters: dose 0.5 mg/kg, route intravenous; details: in vivo; summary of the method: as §1
[8] = AUC (0 to infinity) in CD-1 mouse at 30 mg/kg, po; assay type: ADME, organism-based; parameters: time infinity, dose 30 mg/kg, route oral; details: plasma
Summary of the method: (§5)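 Male CD-1 mice given a single oral dose of 30 mg/kg. Vehicle was 10% Pluronic F68, 30% HPBCD and 60% water, pH adjusted to 10.0 with NaOH for most compounds or to 2.5 with methanesulfonic acid for one. Mean plasma PK parameters were reported.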

[9] = Volume of distribution at steady state in rat at 0.5 mg/kg, iv; assay type: ADME, organism-based; parameters: dose 0.5 mg/kg, route intravenous; details: in vivo, read-out: Vdss; summary of the method: as §1
[10] = Inhibition of TNKS in human DLD1 cells expressing APC mutant assessed as inhibition of super-Topflash reporter gene transcription after 40 to 48 hrs by dual-glo luciferase reporter gene assay; assay type: cell-based; details: DLD-1
Summary of the method: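 DLD-1 cells carried an 8× TCF-driven firefly luciferase and an EF1a-driven Renilla luciferase, and were seeded at 10 000/well in RPMI with 10% FBS without antibiotics. A 10-point, 3-fold dilution series starting at 10 μM was applied for 40–48 h at 37 °C. Firefly and Renilla activities were read with Dual-Glo reagents.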

[11] = Tmax in CD-1 mouse at 30 mg/kg, po; assay type: ADME, organism-based; parameters: dose 30 mg/kg, route oral; details: in vivo; summary of the method: as §5
[12] = Fraction unbound in mouse plasma at 5 uM after 5 hrs by equilibrium dialysis method; assay type: ADME, cell-free
Summary of the method: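 Mouse plasma was spiked to a final 5 μM and equilibrium-dialyzed against plasma water (ultrafiltrate) for 5 h at 37 °C in a CO2 incubator, using a rapid equilibrium dialysis device. Fraction unbound was determined in duplicate.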

Mus musculus [13] = assay: Ex vivo inhibition of TNKS in tumor of athymic nude mouse xenografted with human DLD1 cells assessed as inhibition of super-Topflash reporter gene transcription at 50 mg/kg, po qd administered for 3 days measured 24 hrs post last dose by dual-glo luciferase reporter gene assay relative to control; assay type: functional; details: DLD-1; summary of the method: as §4
Plasma = assay: Unbound plasma concentration in athymic nude mouse xenografted with human DLD1 cells at 50 mg/kg, po qd administered for 3 days measured 24 hrs post last dose; assay type: ADME, organism-based, DLD-1; parameters: dose 50 mg/kg, route oral; details: in vivo; summary of the method: as §4
[14] = Cmax in CD-1 mouse at 30 mg/kg, po; assay type: ADME, organism-based; parameters: dose 30 mg/kg, route oral; details: in vivo; summary of the method: as §5
[15] = Solubility in fasted state simulated intestinal fluid at pH 6.8; assay type: ADME
Rattus norvegicus [16] = assay: AUC (infinity) in rat at 5 mg/kg, iv; assay type: ADME, organism-based, Plasma; parameters: time infinity, dose 5 mg/kg, route intravenous; details: in vivo
[17] = Volume of distribution at steady state in rat at 5 mg/kg, iv; assay type: ADME, organism-based; parameters: dose 5 mg/kg, route intravenous; details: in vivo, read-out: Vdss
[18] = Half life in rat at 5 mg/kg, iv; assay type: ADME, organism-based; parameters: dose 5 mg/kg, route intravenous; details: in vivo
[19] = molecular target: T1, Poly [ADP-ribose] polymerase tankyrase-1 (Homo sapiens, UniProt O95271); assay: Inhibition of 6x-His-tagged TNKS1 (unknown origin) after 60 mins
T1 sequence (O95271 whole entry): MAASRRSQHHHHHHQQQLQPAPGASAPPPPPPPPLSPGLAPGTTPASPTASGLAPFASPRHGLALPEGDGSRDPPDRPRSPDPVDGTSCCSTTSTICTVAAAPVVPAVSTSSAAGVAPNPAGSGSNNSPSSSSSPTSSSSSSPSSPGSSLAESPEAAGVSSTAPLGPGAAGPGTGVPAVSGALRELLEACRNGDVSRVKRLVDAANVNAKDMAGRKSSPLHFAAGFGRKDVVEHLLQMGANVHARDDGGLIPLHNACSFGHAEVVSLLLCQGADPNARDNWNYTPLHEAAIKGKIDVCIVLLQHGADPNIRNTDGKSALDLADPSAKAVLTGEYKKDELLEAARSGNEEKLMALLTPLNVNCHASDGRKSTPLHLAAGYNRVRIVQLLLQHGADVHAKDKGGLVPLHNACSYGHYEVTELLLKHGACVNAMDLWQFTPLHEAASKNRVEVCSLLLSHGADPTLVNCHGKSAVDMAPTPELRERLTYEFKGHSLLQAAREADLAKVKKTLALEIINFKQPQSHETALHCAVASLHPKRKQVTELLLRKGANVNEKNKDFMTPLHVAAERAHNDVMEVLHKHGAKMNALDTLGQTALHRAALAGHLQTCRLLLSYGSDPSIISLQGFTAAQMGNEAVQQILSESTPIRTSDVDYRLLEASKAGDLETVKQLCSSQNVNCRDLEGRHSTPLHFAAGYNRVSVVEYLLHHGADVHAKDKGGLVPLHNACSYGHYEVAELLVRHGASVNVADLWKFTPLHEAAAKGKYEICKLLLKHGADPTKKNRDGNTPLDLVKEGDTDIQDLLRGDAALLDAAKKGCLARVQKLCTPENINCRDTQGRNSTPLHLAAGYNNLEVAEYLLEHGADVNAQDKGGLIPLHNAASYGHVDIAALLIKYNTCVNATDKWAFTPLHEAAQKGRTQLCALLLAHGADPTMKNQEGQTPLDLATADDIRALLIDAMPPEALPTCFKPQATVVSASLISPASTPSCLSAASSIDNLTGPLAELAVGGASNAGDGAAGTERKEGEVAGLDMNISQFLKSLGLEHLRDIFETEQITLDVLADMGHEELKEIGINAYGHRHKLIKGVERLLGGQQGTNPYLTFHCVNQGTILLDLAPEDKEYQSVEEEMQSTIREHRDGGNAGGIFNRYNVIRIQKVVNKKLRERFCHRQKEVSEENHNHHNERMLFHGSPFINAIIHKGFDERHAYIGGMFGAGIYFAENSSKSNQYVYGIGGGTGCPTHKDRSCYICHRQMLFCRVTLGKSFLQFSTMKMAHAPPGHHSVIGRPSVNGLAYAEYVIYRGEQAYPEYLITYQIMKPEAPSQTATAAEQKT

[20] = Half life in CD-1 mouse plasma at 1 uM by LC-MS/MS analysis; assay type: ADME, cell-free
Summary of the method: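 Lithium-heparinized CD-1 mouse plasma was spiked with 1 μM substrate and incubated at 37 °C for 3 h, sampling at 0, 0.167, 1, 2 and 3 h (n = 2). Samples underwent acetonitrile protein precipitation with tolbutamide as internal standard. Analysis was by reversed-phase UPLC-ESI-MS/MS in MRM mode.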

Rattus norvegicus [21] = assay: Clearance in rat at 5 mg/kg, iv; assay type: ADME, organism-based; parameters: dose 5 mg/kg, route intravenous; details: in vivo
SW480 = assay: as §2; assay type: cell-based; details: dose or concentration not given here; summary of the method: as §3

SMILES	clearance [2] [mL/min/kg]	pIC50 [3]	pEC50 [4]	inhibition in vivo at 10 mg/kg (Mus musculus [5]) [%]	bioavailability [6] [%]	half-life [7] [min]	AUC(0-inf) [8] [µM·h]	Vd [9] [L/kg]	pIC50 [10]	Tmax [11] [min]	fraction unbound at 5 h, 5 µM [12]	inhibition in vivo at 50 mg/kg (Mus musculus [13]) [%]	Cp(f) (Plasma) [µM]	Cmax [14] [µM]	solubility [15] [µg/mL]	pIC50 [19]	half-life at 1 µM [20] [min]	further results
O=C(CCSc1nc2ccccc2c(=O)[nH]1)N[C@H]1CC[C@H](c2nnc(-c3ccccc3)o2)CC1	13.8	8.40	8.41	51	13	108	49.5	0.7	9.22	34.8	0.017	58	0.013	18.7	7 (≈ 14.7 µM)			microsomal CLint at 1 µM [1]: 57 µL/min/mg
N#Cc1ccc(O[C@H]2CC[C@H](NC(=O)CCSc3nc4ccccc4c(=O)[nH]3)CC2)cc1	2	8.72	8.40	70	21	168	141	0.32	9.52	90	0.006	79	0.009	24.2				
COc1ccccc1NC(=O)c1ccc(NC(=O)CCc2nc3ccccc3c(=O)[nH]2)cc1		6.80													6.6 (≈ 14.9 µM)	8.00	40	AUC (Rattus norvegicus [16]): 0.11 µM·h; Vd [17]: 4.69 L/kg; half-life [18]: 22.2 min; CL (Rattus norvegicus [21]): 182 mL/min/kg
Cn1nc(-c2ccc(NC(=O)CCc3nc4ccccc4c(=O)[nH]3)cc2)c2ccccc21																6.40	> 1000	inhibition (SW480): > 50%
O=C(CCSc1nc2ccccc2c(=O)[nH]1)N[C@H]1CC[C@H](Oc2ccncc2)CC1	11	8.16	8.17			42	11.5	0.4	9.15	40.2	0.032			7				
